# Measured values reported in PubChem BioAssay.
# Calls of active or inactive are those of the source.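 How the source made its calls: active means active in primary screen and both duplicates, each dropping signal beyond three positive-control SD with fluorescence still positive; inactive means the rest.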
# Target: Short transient receptor potential channel 6 (Mus musculus) (UniProt Q61143)
# Test: TRPC6 blockade by TRPC4 inhibitor hits – cell-based, HEK293, membrane potential dye, duplicate, selectivity assay for TRPC4 inhibitor project, confirmation (AID 434948)
# Conditions: HEK293 TRPC6, membrane potential dye fluorescence, at 10 µM, stimulated with maximal-effect acetylcholine; hits give high values
# How it was run: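 Material – TRPC6-expressing HEK293 cells · Repeats – two replicates · Read-out basis – control-normalized integrated fluorescence ratio · Schedule – 45 min RT dye load, 110 s compound, 110 s agonist read · Reagent – acetylcholine at maximal (ECmax) concentration, added after compound · Detection – kinetic fluorescence of membrane potential dye with 5 s baseline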
# Chain of Short transient receptor potential channel 6 (Mus musculus) (Q61143 whole entry, looked up): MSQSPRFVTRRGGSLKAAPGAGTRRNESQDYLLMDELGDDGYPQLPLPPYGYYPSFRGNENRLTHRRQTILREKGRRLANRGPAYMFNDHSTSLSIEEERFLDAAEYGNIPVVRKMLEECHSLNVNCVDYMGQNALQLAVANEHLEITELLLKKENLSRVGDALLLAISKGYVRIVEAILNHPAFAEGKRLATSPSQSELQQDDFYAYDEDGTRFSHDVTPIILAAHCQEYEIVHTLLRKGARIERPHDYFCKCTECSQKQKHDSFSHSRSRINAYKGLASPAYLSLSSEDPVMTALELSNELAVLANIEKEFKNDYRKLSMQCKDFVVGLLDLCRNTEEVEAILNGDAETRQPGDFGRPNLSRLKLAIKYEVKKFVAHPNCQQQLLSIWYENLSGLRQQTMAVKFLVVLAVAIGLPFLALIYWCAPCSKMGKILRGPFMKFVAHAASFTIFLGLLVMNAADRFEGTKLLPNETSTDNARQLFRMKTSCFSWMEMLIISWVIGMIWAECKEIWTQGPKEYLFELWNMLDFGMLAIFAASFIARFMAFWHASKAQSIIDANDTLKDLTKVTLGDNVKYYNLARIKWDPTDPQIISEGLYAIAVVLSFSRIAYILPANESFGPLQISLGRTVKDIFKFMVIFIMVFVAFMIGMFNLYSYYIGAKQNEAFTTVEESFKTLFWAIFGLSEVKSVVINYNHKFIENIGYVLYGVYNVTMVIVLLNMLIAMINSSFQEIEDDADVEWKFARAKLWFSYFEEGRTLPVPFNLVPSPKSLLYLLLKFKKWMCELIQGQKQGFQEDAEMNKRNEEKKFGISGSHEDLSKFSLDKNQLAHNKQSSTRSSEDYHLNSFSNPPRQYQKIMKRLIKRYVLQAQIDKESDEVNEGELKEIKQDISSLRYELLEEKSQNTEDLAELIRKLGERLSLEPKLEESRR
Structure (SMILES),outcome,inhibition
CCC(O)(c1ccc(OC)cc1)C(CN1CCOCC1)c1ccccc1 (stereo not given),inactive,
COc1ccc(Nc2cc(C)nc3ccc(OC)cc23)cc1,,29.5% (active)
Cc1ccc(C(C)(C)C)cc1S(=O)(=O)Nc1nc2ccccc2nc1Cl,inactive,
CN(C)C(CNC(=O)c1ccccc1OCc1ccc(Cl)cc1)c1ccco1 (stereo not given),inactive,
COc1ccc(-c2csc(NC(=O)Cc3cccc4ccccc34)c2C(=O)O)cc1,inactive,
CC1CCN(C(C)C(=O)Nc2ccccc2-c2ccccc2)CC1 (stereo not given),inactive,
O=c1c2ccccc2nc(SCc2ccccc2)n1CC1CCCO1 (stereo not given),inactive,
CC(=O)Nc1cccc(C(=O)NCC2(N3CCCCC3)CCCCC2)c1,inactive,
Cc1ccn2cc(CCNC(=O)c3ccc(Br)o3)nc2c1,inactive,
CCOc1ccc2ccccc2c1CNCCc1ccc(S(N)(=O)=O)cc1,inactive,
CCc1cccc(OCC(=O)Nc2ccc(C(=O)O)cc2NC(=O)COc2cccc(CC)c2)c1,inactive,
COc1ccc(CN2CCN(C(=O)c3ccc(F)cc3)CC2)c(OC)c1,inactive,
CCOc1ccc(Br)cc1/C=N/O,,27.5% (active)
CCC1CCCCN1Cc1nc2c(c(=O)n(C)c(=O)n2C)n1Cc1ccccc1 (stereo not given),inactive,
O=C(c1ccc2c(c1)OCO2)C1CCCN(Cc2ccccc2OC(F)F)C1 (stereo not given),inactive,
O=C(Nc1ccccc1N1CCN(C(=O)c2ccccc2)CC1)c1ccc(Br)o1,inactive,
Cc1ccc(C(=O)C2=C(O)C(=O)N(Cc3cccnc3)C2c2ccc(Cl)c(Cl)c2)o1 (stereo not given),inactive,
Cc1cccc(CCN(C(=O)c2snc(C(N)=O)c2N)C(C(=O)NCC2CCCO2)c2ccc(F)cc2)c1 (stereo not given),inactive,
Cc1ccc(NC(=O)c2cc(N3C(=O)C=CC3=O)ccc2N2CCOCC2)cc1,inactive,
Fc1ccccc1Sc1ccccc1CNC1=NCCN1,inactive,

Structure (SMILES),outcome,inhibition
CC(C)C(NC(=O)c1ccc(C(C)(C)C)cc1)C(=O)NCC(c1ccccc1)N(C)C (stereo not given),inactive,
COCCn1c(SCC(=O)c2ccccc2)nc2ccccc2c1=O,inactive,
COc1ccc(SC[C@H](Cc2ccccc2)N2CCN(C)CCC2=O)cc1,inactive,
O=C(CCCSc1nc2ccccc2[nH]1)NCc1ccccc1Cl,inactive,
CCOC(=O)C1(Cc2ccccc2)CCN(CC2CC=CCC2)CC1 (stereo not given),inactive,
CCn1c(NCc2c[nH]c3ccccc23)nc2ccccc21,inactive,
COc1ccc(C(CNC(=O)c2oc3ccc(F)cc3c2C)N2CCCCC2)cc1 (stereo not given),inactive,
CCC(=O)N1CCc2cc(S(=O)(=O)NCCN3CCCCC3CC)ccc21 (stereo not given),inactive,
Nc1cc(N2CCCCC2)c([N+](=O)[O-])cc1Cl,inactive,
Cc1c(CCOC(=O)c2cccc([N+](=O)[O-])c2)sc[n+]1CC(=O)c1ccccc1,inactive,
CCOc1cc(CNCCCN2CCOCC2)cc(Br)c1OCc1ccccc1Cl,inactive,
Cc1ccc(Sc2ccc(CO)cc2[N+](=O)[O-])cc1,inactive,
Cc1ccc(Cn2c(Cc3ccccc3)nc3ccccc32)cc1,inactive,
CC1CCc2c(sc(/N=C/N(C)C)c2C#N)C1 (stereo not given),inactive,
COc1ccccc1N1CCN(CC(C)N(C(=O)C2CCCCC2)c2ccccn2)CC1 (stereo not given),inactive,
CCN(CC)c1ncnc2scc(C3COc4ccccc4O3)c12 (stereo not given),inactive,
COc1ccc(Sc2nc(-c3ccccc3)ncc2C(=O)O)cc1,inactive,
Cc1cccc(CN2CCCC(C(=O)Nc3ccccc3Oc3cccnc3)C2)c1 (stereo not given),inactive,
Cn1nnnc1SCCNCc1ccccc1OCc1ccc(Cl)cc1,inactive,
O=C(C[n+]1cccc(CNC(=O)c2ccc(OC(F)F)cc2)c1)Nc1ccc(SC(F)F)cc1,inactive,
